Test results taken from ChEMBL document CHEMBL5104204, “Synthesis and in vitro anticancer evaluation of novel flavonoid-based amide derivatives as regulators of the PI3K/AKT signal pathway for TNBC treatment” (RSC Med Chem, 2022).

Key:
Type in all cases: functional, cell-based
MCF7 = assay: Antitumor activity against human MCF7 cells assessed as inhibit cell proliferation incubated for 72 hrs by CCK-8 assay; conditions: MCF7, 72 h
Method in brief: (§1)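 CCK8 viability readout. Culture media: HCC1937, A549, HeLa and GTL-16 in RPMI 1640; MDA-MB-231, MCF-7 and HepG2 in high-glucose DMEM; all with 10% FBS and penicillin/streptomycin, 37 °C, 5% CO2. 4×10^3–6×10^3 cells/well, 24 h, then compounds in serum-free medium, 72 h at 37 °C. 10% CCK8, 2 h, OD 450/630 nm. Five wells per group; IC50 from inhibition rate; three independent experiments, mean ± SD.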

HeLa = assay: Antitumor activity against human HeLa cells assessed as inhibit cell proliferation incubated for 72 hrs by CCK-8 assay; method in brief: as §1
GTL 16 cell line = assay: Antitumor activity against human GTL 16 cell line assessed as inhibit cell proliferation incubated for 72 hrs by CCK-8 assay; conditions: GTL 16, 72 h; method in brief: as §1
MDA-MB-231 = assay: Antitumor activity against human MDA-MB-231 cells assessed as inhibit cell proliferation incubated for 72 hrs by CCK-8 assay; conditions: MDA-MB-231, 72 h; method in brief: as §1
HCC1937 = assay: Antitumor activity against human HCC1937 cells assessed as inhibit cell proliferation incubated for 72 hrs by CCK-8 assay; conditions: HCC1937, 72 h; method in brief: as §1
A549 = assay: Antitumor activity against human A549 cells assessed as inhibit cell proliferation incubated for 72 hrs by CCK-8 assay; conditions: A549, 72 h; method in brief: as §1
HepG2 = assay: Antitumor activity against human HepG2 cells assessed as inhibit cell proliferation incubated for 72 hrs by CCK-8 assay; conditions: HepG2, 72 h; method in brief: as §1

SMILES | IC50 (MCF7) | IC50 (HeLa) | IC50 (GTL 16 cell line) | IC50 (MDA-MB-231) | IC50 (HCC1937) | IC50 (A549) | IC50 (HepG2)
O=c1[nH]cc(F)c(=O)[nH]1 [FLUOROURACIL] | 4.42 µM | 1.94 µM | 0.84 µM | 7.75 µM | 25.9 µM | 2.65 µM | 2.88 µM
O=C(Nc1cccc(-c2oc3cc(-c4ccc(F)cc4)ccc3c(=O)c2O)c1)c1cccc(F)c1 | 5.77 µM | 8.78 µM | 15.8 µM | 2.51 µM | 6.59 µM | 15.4 µM | 15.5 µM
O=C(Nc1cccc(-c2oc3cc(-c4ccc(F)cc4)ccc3c(=O)c2O)c1)c1ccc(Cl)cc1 | 4.73 µM | 3.67 µM | 9.14 µM | 12.8 µM | 4.03 µM | 10.8 µM | 11 µM
O=C(Nc1cccc(-c2oc3cc(-c4ccc(F)cc4)ccc3c(=O)c2O)c1)c1ccc(Br)cc1 | 24 µM | 9.74 µM | 25.4 µM | 24.9 µM | 8.63 µM | 13.5 µM | 13.9 µM
Cc1ccc(C(=O)Nc2cccc(-c3oc4cc(-c5ccc(F)cc5)ccc4c(=O)c3O)c2)cc1 | 2.4 µM | 6.19 µM | 12.9 µM | 4.35 µM | 7.11 µM | 6.91 µM | 2.32 µM
O=C(Nc1cccc(-c2oc3cc(-c4ccc(F)cc4)ccc3c(=O)c2O)c1)c1ccc(-c2ccccc2)cc1 | 38.5 µM | > 100 µM |  | 63.2 µM | 44.1 µM | > 100 µM | 88.5 µM
COc1ccccc1C(=O)Nc1cccc(-c2oc3cc(-c4ccc(F)cc4)ccc3c(=O)c2O)c1 | 2.1 µM | 14.1 µM | 6.37 µM | 5.11 µM | 9.05 µM | 11.7 µM | 14.5 µM
Cc1cc(C(=O)Nc2cccc(-c3oc4cc(-c5ccc(F)cc5)ccc4c(=O)c3O)c2)ccc1F | 7.71 µM | 18.9 µM | 12.1 µM | 7.44 µM | 5.42 µM | 11.5 µM | 9.54 µM
CCCc1ccc(C(=O)Nc2cccc(-c3oc4cc(-c5ccc(F)cc5)ccc4c(=O)c3O)c2)cc1 | 36.8 µM | 8.79 µM | 20.4 µM | 32.2 µM | 15.3 µM | 47.6 µM | 51.5 µM
COc1ccc(C(=O)Nc2cccc(-c3oc4cc(-c5ccc(F)cc5)ccc4c(=O)c3O)c2)c(F)c1 | 20 µM | 16.1 µM | 15.3 µM | 17.6 µM | 24.4 µM | 40 µM | 45.3 µM
O=C(Nc1cccc(-c2oc3cc(-c4ccc(F)cc4)ccc3c(=O)c2O)c1)c1ccc(F)cc1F | 13.5 µM | 10.7 µM | 9.64 µM | 11.2 µM | 6.98 µM | 20.5 µM | 26.4 µM
O=C(Nc1cccc(-c2oc3cc(-c4ccc(F)cc4)ccc3c(=O)c2O)c1)c1ccc(F)cc1 | 8.59 µM | 5.35 µM | 14.6 µM | 16 µM | 14.2 µM | 6.93 µM | 9.28 µM
COc1cc(OC)cc(C(=O)Nc2cccc(-c3oc4cc(-c5ccc(F)cc5)ccc4c(=O)c3O)c2)c1 | 3.47 µM | 2.7 µM | 19.6 µM | 4.04 µM | 6.25 µM | 2.39 µM | 23.5 µM
O=C(Nc1cccc(-c2oc3cc(-c4ccc(F)cc4)ccc3c(=O)c2O)c1)c1ccc([N+](=O)[O-])cc1 | 3.97 µM | 12.3 µM | 18.2 µM | 14.7 µM | 5.64 µM | 2.44 µM | 1.86 µM
Cc1ccccc1C(=O)Nc1cccc(-c2oc3cc(-c4ccc(F)cc4)ccc3c(=O)c2O)c1 | 2.28 µM | 11.9 µM | 24.8 µM | 4.91 µM | 9.9 µM | 17.6 µM | 19.4 µM
Cc1cc(C)cc(C(=O)Nc2cccc(-c3oc4cc(-c5ccc(F)cc5)ccc4c(=O)c3O)c2)c1 | 20.4 µM | 5.54 µM | 13.5 µM | 11.9 µM | 4.86 µM | 3.74 µM | 13.4 µM
CCc1ccc(C(=O)Nc2cccc(-c3oc4cc(-c5ccc(F)cc5)ccc4c(=O)c3O)c2)cc1 | 22.8 µM | 21 µM | 24.6 µM | 9.07 µM | 13.2 µM | 18.5 µM | 20.6 µM
COc1cccc(C(=O)Nc2cccc(-c3oc4cc(-c5ccc(F)cc5)ccc4c(=O)c3O)c2)c1 | 15.3 µM | 5.65 µM | 12.5 µM | 9.16 µM | 18.9 µM | 10.8 µM | 9.95 µM
N#Cc1ccc(C(=O)Nc2cccc(-c3oc4cc(-c5ccc(F)cc5)ccc4c(=O)c3O)c2)cc1 | 2.66 µM | 23.3 µM | 31.8 µM | 11.6 µM | 2.99 µM | 2.36 µM | 7.11 µM
O=C(Nc1cccc(-c2oc3cc(-c4ccc(F)cc4)ccc3c(=O)c2O)c1)c1ccc(C(F)(F)F)cc1 | 32.6 µM | 17.4 µM | 33 µM | 29.4 µM | 7.35 µM | 19.4 µM | 42.7 µM
Cc1cccc(C(=O)Nc2cccc(-c3oc4cc(-c5ccc(F)cc5)ccc4c(=O)c3O)c2)c1 | 7.85 µM | 6.65 µM | 10.9 µM | 2.84 µM | 8.03 µM | 16.4 µM | 13.5 µM
O=C(Nc1cccc(-c2oc3cc(-c4ccc(F)cc4)ccc3c(=O)c2O)c1)c1ccccc1F | 7.57 µM | 5.63 µM | 17.4 µM | 7.24 µM | 10.8 µM | 4.41 µM | 10.1 µM
O=C(Nc1cccc(-c2oc3cc(-c4ccc(F)cc4)ccc3c(=O)c2O)c1)c1cnc(Cl)nc1Cl |  |  |  |  |  | > 100 µM | > 100 µM
O=C(Nc1cccc(-c2oc3cc(-c4ccc(F)cc4)ccc3c(=O)c2O)c1)c1cc(F)cc(F)c1 | 2.49 µM | 3.38 µM | 7.41 µM | 2.44 µM | 2.07 µM | 7.62 µM | 4.96 µM
O=C(Nc1cccc(-c2oc3cc(-c4ccc(F)cc4)ccc3c(=O)c2O)c1)c1ccc(Br)cc1F |  |  |  |  |  | 46.1 µM | > 100 µM
COc1ccc(C(=O)Nc2cccc(-c3oc4cc(-c5ccc(F)cc5)ccc4c(=O)c3O)c2)cc1 | 6.25 µM | 4.82 µM | 21.1 µM | 16.5 µM | 5.49 µM | 8.7 µM | 8.42 µM
